Screening results deposited in PubChem by several laboratories.
GRK2 aptamer HTS: compounds blocking aptamer binding on GRK2 – biochemical, human GRK2, bead flow cytometry, HTS, primary screen. FAM-aptamer displacement from GRK2. Beta-adrenergic receptor kinase 1 (Homo sapiens), P25098. 0.59% of 330,000 active. inhibition of aptamer binding, % at 10 µM;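 active means inhibition of aptamer binding above 40%, roughly 3 SD of noise, on plates passing a quality check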;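 further: median bead fluorescence of bound FAM aptamer so fluorescent compounds give negative values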
Tn6 DDE FP: inhibitors of Tn6 peptide binding to fibrin DD(E), primary screen, biochemical, fluorescence polarization, human fibrin, Tn6 probe; Fibrinogen beta chain (Homo sapiens), P02675; Fibrin DD(E) TRITC-Tn6 fluorescence polarization displacement; inhibition, % at 8.3 µM; 0.21% of 370,000 active;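 active means inhibition above a per-campaign cutoff: mean of compounds within control limits plus 3 SD, cut at about 15% in these data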;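 further: 0% = median of all compound wells on the plate and 100% = blocking peptide control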
Target sequence (P02675 whole entry, looked up): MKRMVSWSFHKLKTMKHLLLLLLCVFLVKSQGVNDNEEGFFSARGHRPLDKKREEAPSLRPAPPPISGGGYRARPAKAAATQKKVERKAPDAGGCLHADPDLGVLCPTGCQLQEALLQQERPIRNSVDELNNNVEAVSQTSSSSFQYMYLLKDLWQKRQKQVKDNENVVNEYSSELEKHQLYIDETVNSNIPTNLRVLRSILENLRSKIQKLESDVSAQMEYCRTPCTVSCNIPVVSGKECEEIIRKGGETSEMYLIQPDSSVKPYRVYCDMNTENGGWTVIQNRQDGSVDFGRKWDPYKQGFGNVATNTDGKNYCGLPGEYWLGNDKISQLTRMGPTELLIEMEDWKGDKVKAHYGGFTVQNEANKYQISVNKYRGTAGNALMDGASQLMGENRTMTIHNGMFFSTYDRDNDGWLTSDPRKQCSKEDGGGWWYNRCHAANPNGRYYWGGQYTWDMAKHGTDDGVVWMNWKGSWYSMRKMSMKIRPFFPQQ
ARNT TACC3 PPI: disruptors of ARNT/TACC3 protein interaction, primary screen, biochemical, AlphaScreen, single concentration. AlphaScreen His-ARNT PAS-B/GST-TACC3 binding, luminescence; TACC3 fragment carries E629A point mutation. 0.66% of 390,000 active. inhibition, % at 9.99 µM;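 active means mean inhibition of replicates at least 50% and at least half of replicates each reaching 50%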;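 further: 0% = complete ARNT plus TACC3 wells and 100% = ARNT alone without TACC3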
DDE Tn7 FP inh: inhibitors of Tn7 peptide binding to fibrin DD(E), primary screen, biochemical, fluorescence polarization, human fibrin, Tn7 probe; Fibrinogen beta chain (Homo sapiens), P02675; FP displacement of FITC-Tn7 peptide from fibrin DD(E); 0% = median of compound wells per plate; inhibition, % at 8.3 µM; 0.13% of 370,000 active; AID 720508, 2013;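 active means inhibition above the mean of compounds falling within the control limits plus 3 SD of them, cut at about 14% in these data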;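 further: 0% = plate median of compound wells and 100% = 10 µM Aha-Tn7 peptide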
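Assay system: Human fibrin DD(E) protein | Medium: Tris buffer with calcium and detergent, pH 7.8 | Reagent: 0.1 µM fluorescent Tn7 | Compound dosing: Single point at 8.3 µM | Times: 10 min preincubation, 3 h with tracer, room temperature | Detection: Fluorescence polarization of the labelled Tn7 tracer | Controls: Aha-Tn7 high control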
CAL PDZ FP-1: untagged CAL PDZ binding inhibitors, primary screen, biochemical, fluorescence polarization, HTS; Golgi-associated PDZ and coiled-coil motif-containing protein (Homo sapiens), Q9HD26; purified CAL PDZ, TMR-peptide fluorescence polarization, 1 h; inhibition, % at 24.9 µM; 0.92% of 300,000 active; AID 602252, 2012;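 active means mean inhibition of at least 30% with at least half of replicates also reaching 30%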;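 further: 0% = DMSO neutral control and 100% = excess unlabeled competitor peptide PRC23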
CAL PDZ FP-2: CAL PDZ peptide-binding inhibitors, primary screen, biochemical, fluorescence polarization, Cer-tagged CAL PDZ, HTS; purified CAL PDZ, TMR-peptide fluorescence polarization, 1 h; 0.02% of 330,000 active; Golgi-associated PDZ and coiled-coil motif-containing protein (Homo sapiens), Q9HD26; inhibition, % at 20 µM;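 active means highest replicate inhibition of at least 40%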;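 further: plate controls were DMSO neutral control wells for no effect and unlabeled competitor peptide control wells for full effect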
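Control set: unlabelled peptide and DMSO controls / Material: purified CerCALP PDZ construct / Timing: 1 h incubation at room temperature before polarization reading / Doses: 20 µM, one dose / Detection: fluorescence polarization (mP)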
GRK2 inh confirm: GRK2 aptamer-displacing inhibitors, retest, confirmation, biochemical, cherry pick 1, bead flow cytometry. bead-bound GRK2, FAM-aptamer displacement. shares compounds with GRK2 aptamer HTS. aptamer displacement, % at 10 µM. 4% of 2,000 active;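 active means aptamer displacement above 40%, near three times the noise of non-fluorescent compounds, on plates passing quality checks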;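 further: negative values mostly reflect intrinsic compound fluorescence rather than true enhancement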
Aptamer quench 1: counter-screen for GRK2 aptamer inhibitors: fluorescent aptamer quenchers | shares compounds with GRK2 aptamer HTS | Fluorescent RNA aptamer beads, quenching, flow cytometry; active compounds read high | fluorescence change (kMESF span), kMESF (test concentration not listed) | 110 tested, under 10 active | AID 504521;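 active means compounds whose bead fluorescence drops by more than 37 kMESF across the dose range, marking them as dye quenchers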
Aptamer quench SP: aptamer fluorescence quenching in GRK2 counter-screen | shares compounds with GRK2 aptamer HTS | Carboxyfluorescein RNA aptamer on beads, flow cytometry quenching; active compounds read low | fluorescence response (% of DMSO), % at 10 µM | 2,000 tested, under 10 active | AID 504580;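 active means compounds that quench the bead-bound fluorescent RNA probe, cutting fluorescence to under half of the solvent control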;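 further: counterscreen run without GRK2 so only probe quenching by compound is measured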
GRK2 confirm 2: GRK2 aptamer-displacing inhibitors, hit retest, confirmation, biochemical, cherry pick 2, bead flow cytometry; bead-bound GRK2, FAM-aptamer displacement; AID 504782, 2011; shares compounds with GRK2 aptamer HTS; inhibition of aptamer binding, % at 10 µM; 360 tested, under 10 active;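 active means inhibition of aptamer binding above 40%, about triple the noise seen with nonglowing compounds, on plates passing quality control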;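 further: negative values mostly come from compounds that fluoresce themselves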
FAM quench SP: aptamer fluorescence quenching in GRK2 counter-screen | 360 tested, under 10 active | carboxyfluorescein RNA aptamer beads, flow cytometry quenching; active compounds read low | shares compounds with GRK2 aptamer HTS | fluorescence response vs DMSO, % at 10 µM | AID 588494;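 active means response vs DMSO under 50%, meaning signal dropped by over half, treated as fluorescence quencher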;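 further: labelled aptamer on streptavidin beads without GRK2 as a quench counter-screen; 100% = bead fluorescence of DMSO wells and lower means quenching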
Starred values were filed as active, the others as inactive; . = no result shown. In the library only some 1.8% were active in any assay of this set; here they are far more common.

SMILES	GRK2 aptamer HTS	Tn6 DDE FP	ARNT TACC3 PPI	DDE Tn7 FP inh	CAL PDZ FP-1	CAL PDZ FP-2	GRK2 inh confirm	Aptamer quench SP	others
CCn1ccnc1CNC(=O)c1ccc(OC2CCN(C(=O)COC)CC2)cc1	0.0	-4.4	12.4	0.1	.	-0.8	2.6	96.8
O=C(N=Nc1c(O)[nH]c2ccc(Cl)cc12)c1cc(-c2cccs2)nc2ccccc12	0.0	2.6	-1.1	1.7	2.4	0.5	-7.1	96.5
CN(C)c1ccc(/C=C/c2nc3ccccc3c(=O)n2-c2ccc(C(=O)O)cc2)cc1	7.0	-2.1	-8.1	-57.6	-1.9	-0.1	-3.6	102.2
C[C@@H]1CN([C@H](C)CO)C(=O)c2cc(C#Cc3ccccc3)cnc2O[C@@H]1CN(C)Cc1ccccn1	.	.	-6.5	.	.	.	.	.
O=C(CSc1nnc(CNC(=O)c2ccccc2)o1)c1ccc(Cl)cc1	1.0	0.1	-6.8	-14.0	-7.4	-1.1	.	.
CC(=O)N1c2ccccc2Oc2cc3ccccc3cc21	0.0	-3.1	-2.8	-7.4	3.2	-1.1	.	.
CC(=O)NCCNc1nc2c(-c3ccccc3)nnn2c2ccccc12	0.0	-16.3	-12.2	-6.2	-3.3	0.1	.	.
Cc1cccc(-n2ccc(=O)c(C(=O)Nc3ccc(S(=O)(=O)Nc4nccc(C)n4)cc3)n2)c1	94.0*	-2.4	-5.0	1.8	-6.8	-2.6	1.3	99.2
CC(=O)c1cn(CC(=O)Nc2ccccc2F)c2ccccc12	72.0*	-7.2	-1.9	3.4	-1.4	1.1	-6.3	102.6
CCN(CC)CC#CCOC(c1ccccc1)c1ccccc1	79.0*	6.7	-3.1	-3.9	.	0.6	-4.8	98.9
COc1cc(-c2nc(-c3ccc(NC(=O)c4ccc(Br)o4)cc3)no2)cc(OC)c1OC	82.0*	3.2	1.1	0.1	-3.9	-4.0	-2.0	98.5
CC(C)c1cn(CC[C@@H]2CC[C@@H](NS(=O)(=O)Cc3ccccc3)[C@H](CO)O2)nn1	.	.	-42.0	.	.	.	.	.
CCOc1cc(N2CCOCC2)c(OCC)cc1NC(=O)c1cc(S(=O)(=O)N2CCOCC2)ccc1F	5.0	1.0	-4.0	4.1	.	0.0	-2.1	95.6
Cc1nn(-c2ccc(F)cc2)c(Cl)c1/C=C(\CC(=O)O)c1nc2ccccc2s1	2.0	-2.6	-2.7	0.6	.	-2.3	2.4	98.4
CCC(=O)NCCc1nc2cc(NC(=O)Nc3ccccc3)ccc2n1C	6.0	3.5	0.8	-4.4	-3.4	1.5	-10.0	95.9
Cn1cc(C(=O)OCC2CCN(CCNS(C)(=O)=O)CC2)c2ccccc21	0.0	-7.2	-2.7	7.2	.	-2.2	0.5	96.3
O=C1CC(=O)NC(SCC(=O)Nc2ccccc2[N+](=O)[O-])=N1	43.0*	-2.0	1.8	-2.3	-1.8	-3.3	.	107.0
O=C(/C=C/c1ccco1)Nc1ccccc1C(=O)O	71.0*	-0.9	1.3	-0.4	3.2	-1.2	-4.1	101.1
Cc1ccoc1C(=O)NCCNC(=O)c1occc1C	3.0	0.6	-5.4	-2.1	-7.1	-2.2	.	.
COc1ccc(OC)c(N2C(=O)[C@@H]3C(c4ccccc4Cl)=NO[C@@H]3C2=O)c1	70.0*	10.4	-4.7	-5.2	-1.7	0.6	97.6*	95.9	Aptamer quench 1=2.4
C[C@H]1CCC2[C@](C)(CO)[C@@H](O)CC[C@]2(C)[C@@]12CCC(CO)(CCO)O2 (stereo partly drawn)	44.0*	2.4	4.3	-0.2	-4.1	-0.6	.	.	GRK2 confirm 2=13.6;FAM quench SP=102.0
CCn1c(COc2ccccc2C)nnc1SCC(=O)NCc1ccccc1	4.0	-2.0	2.3	-3.1	.	-1.5	.	.
CCOc1ccc2nc(/N=C/c3c(C)[nH]n(-c4ccc(C)cc4)c3=O)sc2c1	0.0	-2.6	32.3	0.2	0.2	-1.3	.	.
C/C(=C\C(=O)c1ccc(C)cc1)Nc1cccc(O)c1	34.0	-3.4	-1.3	-0.2	1.2	-2.8	0.5	100.4
O=C(O)C1CCCCC1C(=O)Nc1cccc(Br)c1 (stereo not drawn)	86.0*	7.7	.	2.4	-5.3	-0.9	92.9*	91.5	Aptamer quench 1=0.2
CNC[C@H]1OCCCC[C@H](C)Oc2ccc(NC(=O)c3ccccc3)cc2C(=O)N([C@@H](C)CO)C[C@@H]1C	.	.	-3.5	.	.	.	.	.
Cc1c(/C=N/N=C2\CCC3C4CCc5cc(O)ccc5C4CCC23C)cnn1C (stereo not drawn)	2.0	0.4	5.4	-4.3	-0.3	-0.9	.	.
COC(=O)[C@H](C)N(Cc1ccc(Cl)c(Cl)c1)S(=O)(=O)CCN1CCN(c2ccccc2)CC1	3.0	-7.1	3.6	-7.1	0.5	-0.8	.	.
Cc1cc(C)c2c(c1)NC(C(=O)O)C1CC=CC21 (stereo not drawn)	93.0*	4.3	13.5	5.4	4.0	1.3	13.7	101.4
COC(OC)c1ccnc(-c2ccc(OC(=O)c3ccc(F)cc3)cc2)n1	59.0*	-0.1	-5.7	-5.6	.	-1.2	2.1	91.4
